Test results from ChEMBL document CHEMBL4706486, “Usnic acid derivatives as tau-aggregation and neuroinflammation inhibitors” (Eur J Med Chem, 2020).
Calls of active or inactive are those of the source. The calls are words filed in the database; no cut-off is given here.

species: Homo sapiens; test: Inhibition of acetyl-PHF6 amide self-aggregation (unknown origin) in pH 7.4 phosphate buffer assessed as decrease in absorbance intensity at 10 uM and 25 degreeC measured immediately after 10 sec vibration per minute for 120 mins under shaking condition by circular dichroism spectroscopy; settings: not given
Summary of the method: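 Fresh samples of 100 μM AcPHF6 with 10 μM compound (≤0.1% DMSO) in 50 mM phosphate buffer pH 7.4. 10 s vibration per minute at 25 °C over 120 min. Spectra 260–200 nm, 1 mm quartz cell, 1 nm bandwidth, 50 nm/min scan. Solvent and compound contributions subtracted, converted to Δε per residue, Savitzky-Golay smoothed.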

inhibition	Structure (SMILES)
Active	CC(=O)c1c(O)c(C)c(O)c2c1OC1=CC(=O)/C(=C(/C)Nc3ccc(O)cn3)C(=O)[C@@]12C

species: Homo sapiens; test: Inhibition of acetyl-PHF6 amide self-aggregation (unknown origin) in pH 7.4 phosphate buffer assessed as absence of fibrillar material at 20 uM and 25 degreeC measured after 10 mins by phosphotungstic acid staining based TEM analysis; settings: not given

inhibition	Structure (SMILES)
inactive	CC(=O)c1c(O)c(C)c(O)c2c1OC1=CC(=O)/C(=C(/C)Nc3ccc(O)cn3)C(=O)[C@@]12C

test system: BV-2; test: Cytotoxicity against mouse BV-2 cells at 20 uM measured after 24 hrs by MTT assay; format: cell-based; settings: bv-2, 24 h
Summary of the method: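 Cells in high-glucose DMEM with 10% FBS, 5% CO₂, 37 °C, seeded 3000–5000/well, exposed to compound 24 h. MTT (0.5 mg/mL) 4 h, formazan dissolved in DMSO, absorbance 570 nm (reference 630 nm). Viability as percent of untreated control; mean ± SD, three independent experiments.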

Structure (SMILES)	Activity
CC(=O)C1=C([O-])C=C2Oc3c(C(C)=O)c(O)c(C)c(O)c3[C@]2(C)C1=O.[Na+]	Toxic

species: Homo sapiens; test: Inhibition of acetyl-PHF6 amide self-aggregation (unknown origin) in pH 7.4 phosphate buffer at 10 uM and 25 degreeC measured every 1 min for 120 mins under shaking condition by ThT fluorescence assay relative to control; settings: not given
Summary of the method: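 AcPHF6 dissolved in HFIP, dried overnight, 1 mM water stock used at once. Final 100 μM peptide, 20 μM ThT, 10 μM compound (≤0.1% DMSO) in 50 mM phosphate buffer pH 7.4, 25 °C. Ex 440/em 490 nm read each minute for 120 min, 10 s shaking (400 rpm) before each read. Inhibition from mean signal at 50–60 min; ≥3 wells; mean ± SD of three experiments; DMSO negative control.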

Structure (SMILES)	inhibition
CC(=O)c1c(O)c(C)c(O)c2c1OC1=Cc3c(c(C)nn3-c3nc4ccccc4[nH]3)C(=O)[C@@]12C	12.2%
CC(=O)c1c(O)c(C)c(O)c2c1OC1=Cc3c(c(C)nn3-c3cccc(F)c3)C(=O)[C@@]12C	30.3%
CC(=O)c1c(O)c(C)c(O)c2c1OC1=Cc3c(c(C)nn3-c3cccnc3)C(=O)[C@@]12C	29.8%
COc1ccc(-n2nc(C)c3c2C=C2Oc4c(C(C)=O)c(O)c(C)c(O)c4[C@@]2(C)C3=O)cn1	7.7%
CC(=O)c1c(O)c(C)c(O)c2c1OC1=Cc3[nH]nc(C)c3C(=O)[C@@]12C	22.5%
CC(=O)c1c(O)c(C)c(O)c2c1OC1=Cc3c(c(C)nn3-c3ccc(C)nn3)C(=O)[C@@]12C	40.9%
CC(=O)C1=C([O-])C=C2Oc3c(C(C)=O)c(O)c(C)c(O)c3[C@]2(C)C1=O.[Na+]	inactive
CC(=O)c1c(O)c(C)c(O)c2c1OC1=CC(=O)/C(=C(/C)NCCCCCO)C(=O)[C@@]12C	inactive
CC(=O)c1c(O)c(C)c(O)c2c1OC1=Cc3c(c(C)nn3-c3cnccn3)C(=O)[C@@]12C	38%
COc1ccc(-n2nc(C)c3c2C=C2Oc4c(C(C)=O)c(O)c(C)c(O)c4[C@@]2(C)C3=O)cc1	27.2%
O=c1c(O)c(-c2cc(O)c(O)c(O)c2)oc2cc(O)cc(O)c12	85.9%
CC(=O)c1c(O)c(C)c(O)c2c1OC1=Cc3c(c(C)nn3-c3cccc(C(=O)O)c3)C(=O)[C@@]12C	40.4%
CCOC(=O)c1ccc(-n2nc(C)c3c2C=C2Oc4c(C(C)=O)c(O)c(C)c(O)c4[C@@]2(C)C3=O)cc1	14.5%
CC(=O)c1c(O)c(C)c(O)c2c1OC1=Cc3c(c(C)nn3-c3n[nH]c(=O)c4ccccc34)C(=O)[C@@]12C	9.3%
CC(=O)c1c(O)c(C)c(O)c2c1OC1=Cc3c(c(C)nn3-c3ccc(C(C)(C)C)cc3)C(=O)[C@@]12C	22.3%
CC(=O)c1c(O)c(C)c(O)c2c1OC1=Cc3c(c(C)nn3-c3ccccn3)C(=O)[C@@]12C	17.1%

Structure (SMILES)	inhibition
CC(=O)c1c(O)c(C)c(O)c2c1OC1=Cc3c(c(C)nn3-c3ccc(F)cc3)C(=O)[C@@]12C	26.9%
CC(=O)c1c(O)c(C)c(O)c2c1OC1=Cc3c(c(C)nn3-c3nc4ccccc4s3)C(=O)[C@@]12C	inactive
CC(=O)c1c(O)c(C)c(O)c2c1OC1=CC(=O)/C(=C(/C)N[C@@H](Cc3c[nH]c4ccccc34)C(=O)O)C(=O)[C@@]12C	47.6%
CC(=O)c1c(O)c(C)c(O)c2c1OC1=Cc3c(c(C)nn3S(=O)(=O)c3ccc(C)cc3)C(=O)[C@@]12C	inactive
CC(=O)c1c(O)c(C)c(O)c2c1OC1=Cc3c(c(C)nn3-c3ccncc3)C(=O)[C@@]12C	8.5%
COc1ccc(S(=O)(=O)n2nc(C)c3c2C=C2Oc4c(C(C)=O)c(O)c(C)c(O)c4[C@@]2(C)C3=O)cc1	inactive
CC(=O)c1c(O)c(C)c(O)c2c1OC1=Cc3c(c(C)nn3S(=O)(=O)c3ccccc3)C(=O)[C@@]12C	inactive
CC(=O)c1c(O)c(C)c(O)c2c1OC1=CC(=O)/C(=C(/C)Nc3cc(C(C)(C)C)c(O)c(C(C)(C)C)c3)C(=O)[C@@]12C	inactive
COc1cccc(-n2nc(C)c3c2C=C2Oc4c(C(C)=O)c(O)c(C)c(O)c4[C@@]2(C)C3=O)c1	24%
CC(=O)c1c(O)c(C)c(O)c2c1OC1=Cc3c(c(C)nn3-c3ccc(S(N)(=O)=O)cc3)C(=O)[C@@]12C	46.8%
CC(=O)c1c(O)c(C)c(O)c2c1OC1=Cc3c(c(C)nn3-c3ccc(C#N)cc3)C(=O)[C@@]12C	20.1%
CC(=O)c1c(O)c(C)c(O)c2c1OC1=CC(=O)/C(=C(/C)Nc3cc(C(C)C)c(O)cc3C)C(=O)[C@@]12C	inactive
CC(=O)c1c(O)c(C)c(O)c2c1OC1=CC(=O)/C(=C(/C)N[C@@H](Cc3ccccc3)C(=O)O)C(=O)[C@@]12C	inactive
CC(=O)c1c(O)c(C)c(O)c2c1OC1=Cc3c(c(C)nn3-c3ccc(S(C)(=O)=O)cc3)C(=O)[C@@]12C	28.7%
CC(=O)c1c(O)c(C)c(O)c2c1OC1=Cc3c(c(C)nn3-c3ccccc3C(=O)O)C(=O)[C@@]12C	32.8%

Other lines, results leading:

inhibition	Structure (SMILES)
48.4%	CC(=O)c1c(O)c(C)c(O)c2c1OC1=CC(=O)/C(=C(/C)Nc3ccc(Cl)cc3O)C(=O)[C@@]12C
29.8%	CC(=O)c1c(O)c(C)c(O)c2c1OC1=CC(=O)/C(=C(/C)Nc3ccc4scnc4c3)C(=O)[C@@]12C
inactive	CC(=O)c1c(O)c(C)c(O)c2c1OC1=CC(=O)/C(=C(/C)Nc3c(C)cc(O)cc3C)C(=O)[C@@]12C
48%	CC(=O)c1c(O)c(C)c(O)c2c1OC1=CC(=O)/C(=C(/C)Nc3ncccc3O)C(=O)[C@@]12C
44.2%	CC(=O)c1c(O)c(C)c(O)c2c1OC1=CC(=O)/C(=C(/C)Nc3cnc(N)cn3)C(=O)[C@@]12C
27.6%	CC(=O)c1c(O)c(C)c(O)c2c1OC1=CC(=O)/C(=C(/C)Nc3ccc4c(ccn4C)c3)C(=O)[C@@]12C
58.3%	CC(=O)c1c(O)c(C)c(O)c2c1OC1=CC(=O)/C(=C(/C)Nc3ccc(O)cn3)C(=O)[C@@]12C
inactive	CC(=O)c1c(O)c(C)c(O)c2c1OC1=CC(=O)/C(=C(/C)N)C(=O)[C@@]12C
46.4%	CC(=O)c1c(O)c(C)c(O)c2c1OC1=CC(=O)/C(=C(/C)Nc3ccc(N)cn3)C(=O)[C@@]12C
5.4%	COc1cc(N/C(C)=C2\C(=O)C=C3Oc4c(C(C)=O)c(O)c(C)c(O)c4[C@@]3(C)C2=O)cc(OC)c1OC
22%	CC(=O)c1c(O)c(C)c(O)c2c1OC1=CC(=O)/C(=C(/C)Nc3cc(Cl)ccc3O)C(=O)[C@@]12C
12.7%	CC(=O)c1c(O)c(C)c(O)c2c1OC1=CC(=O)/C(=C(/C)Nc3cc(C)ccc3O)C(=O)[C@@]12C
inactive	CC(=O)c1c(O)c(C)c(O)c2c1OC1=CC(=O)/C(=C(/C)Nc3ccc4c(c3)ncn4C)C(=O)[C@@]12C
48.2%	CC(=O)c1c(O)c(C)c(O)c2c1OC1=CC(=O)/C(=C(/C)Nc3ccc(N4CCN(C)CC4)cc3)C(=O)[C@@]12C
25.3%	CC(=O)c1c(O)c(C)c(O)c2c1OC1=CC(=O)/C(=C(/C)Nc3ccc(C)cc3O)C(=O)[C@@]12C
inactive	CC(=O)c1c(O)c(C)c(O)c2c1OC1=CC(=O)/C(=C(/C)Nc3cccc4cccnc34)C(=O)[C@@]12C
11.3%	CC(=O)c1c(O)c(C)c(O)c2c1OC1=CC(=O)/C(=C(/C)Nc3cccc(N(C)C)c3)C(=O)[C@@]12C
48.1%	CC(=O)c1c(O)c(C)c(O)c2c1OC1=CC(=O)/C(=C(/C)Nc3ccc(N(C)C)cc3)C(=O)[C@@]12C
27.6%	CC(=O)c1c(O)c(C)c(O)c2c1OC1=CC(=O)/C(=C(/C)Nc3ccc(C(=O)O)c(O)c3)C(=O)[C@@]12C
39.2%	CC(=O)c1c(O)c(C)c(O)c2c1OC1=CC(=O)/C(=C(/C)Nc3ccc4[nH]ccc4c3)C(=O)[C@@]12C
